For seven compounds, MBC and MIC results are on record in ChEMBL document CHEMBL1250544, “Diversity-oriented synthesis of cyclic acyldepsipeptides leads to the discovery of a potent antibacterial agent” (2010).

One test deals with Enterococcus faecium. The test can be described thus: Antimicrobial activity against vancomycin-resistant Enterococcus faecium clinical isolate obtained from tissue after 24 hrs by broth microdilution assay. The class given is functional. Summed up: (§1)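 CLSI broth microdilution in duplicate on clinical isolates from Veterans Affairs Medical Center patients. Compounds were dissolved in DMSO and serially diluted twofold in cation-adjusted Mueller–Hinton broth (25 µg/mL Ca, 12.5 µg/mL Mg). Inoculum was verified by colony counts on tryptic soy agar. MIC is the lowest concentration visually inhibiting >99%.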

The subject of test [1] is Enterococcus faecalis. Put plainly: Antimicrobial activity against vancomycin-resistant Enterococcus faecalis clinical isolate obtained from rectal swab after 24 hrs by broth microdilution assay.
In test [2] the test system is Enterococcus faecalis. Put plainly: Antimicrobial activity against Enterococcus faecalis clinical isolate obtained from rectal swab after 24 hrs by broth microdilution assay. It is filed as functional. In a few lines: (§2)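 CLSI broth microdilution run in duplicate. Compounds were dissolved in DMSO and serially diluted twofold in cation-adjusted Mueller–Hinton broth (25 µg/mL calcium, 12.5 µg/mL magnesium). Inoculum was verified by colony counts on tryptic soy agar. MIC was the lowest concentration visually inhibiting >99% of colonies.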
For orientation: Broth dilution looks for growth in wells or tubes with falling amounts of substance.

In test [3] the test system is Staphylococcus aureus. Put plainly: Antimicrobial activity against methicillin-susceptible Staphylococcus aureus ATCC 3556 after 24 hrs by broth microdilution assay. The class given is functional. In a few lines:
as §2

The test system of test [4] is Staphylococcus aureus. Put plainly: Antimicrobial activity against methicillin-resistant Staphylococcus aureus from blood after 24 hrs by broth microdilution assay. The class given is functional. In a few lines: as §1
Test [5] concerns Enterococcus faecalis. The test can be described thus: Antimicrobial activity against Enterococcus faecalis ATCC 29212 after 24 hrs by broth microdilution assay. It is filed as functional. Particulars: ATCC 29212, 24 h. Summed up:
as §2

Setting [6] is: Staphylococcus aureus, ATCC 3556, 24 h, read-out: MIC.
Where [7] appears, read: Staphylococcus aureus, 24 h, read-out: MBC.

Structures are written as SMILES. Values after ≈ are worked out from the molar mass of the structure shown. Where only a bound is given, the exact number is not on record here.

In the case of `CCCC/C=C/C(=O)N[C@@H](Cc1cccc(F)c1)C(=O)N[C@@H]1COC(=O)[C@@H]2CCCN2C(=O)[C@H](C)NC(=O)[C@@H]2CCCCN2C(=O)[C@@H]2CCCN2C1=O`, the MBC against Enterococcus faecium came out at 0.08 µg/mL (≈ 0.108 µM); against Enterococcus faecalis [1] it was 0.04 µg/mL (≈ 0.0541 µM); in the test on Enterococcus faecalis [2], 0.04 µg/mL (≈ 0.0541 µM); in the test with Staphylococcus aureus [4], 1.25 µg/mL (≈ 1.69 µM); in the test with Staphylococcus aureus [4] (setting [7]) it was 1.25 µg/mL (≈ 1.69 µM); against Enterococcus faecalis [5], 1.25 µg/mL (≈ 1.69 µM). Further, the MIC was 0.08 µg/mL (≈ 0.108 µM) with Enterococcus faecium; 0.04 µg/mL (≈ 0.0541 µM) with Enterococcus faecalis [1]; 0.04 µg/mL (≈ 0.0541 µM) with Enterococcus faecalis [2]; 1.25 µg/mL (≈ 1.69 µM) in the test on Staphylococcus aureus [3]; 1.25 µg/mL (≈ 1.69 µM) in the test on Staphylococcus aureus [3] (setting [6]); 0.16 µg/mL (≈ 0.217 µM) against Enterococcus faecalis [5].
For `CCCC/C=C/C(=O)N[C@@H](Cc1cccc(F)c1)C(=O)N[C@@H]1COC(=O)[C@@H]2CCCN2C(=O)[C@H](C)NC(=O)[C@H]2CCCCN2C(=O)[C@@H]2CCCN2C1=O`, in the test with Staphylococcus aureus [3] (setting [6]), the minimal inhibitory concentration (MIC) was > 312 µg/mL. Also, in the test with Staphylococcus aureus [4] (setting [7]), the MBC was > 312 µg/mL.
Consider `CCCC/C=C/C(=O)N[C@@H](Cc1cccc(F)c1)C(=O)N[C@@H]1COC(=O)[C@@H]2CCCN2C(=O)[C@H](C)NC(=O)[C@@H]2CC(C)CCN2C(=O)[C@@H]2CCCN2C1=O` (some centres undefined), for which the MBC turned out to be 0.08 µg/mL (≈ 0.106 µM) against Enterococcus faecium, 0.04 µg/mL (≈ 0.0531 µM) in the test on Enterococcus faecalis [1], 0.04 µg/mL (≈ 0.0531 µM) in the test with Enterococcus faecalis [2] and 0.08 µg/mL (≈ 0.106 µM) in the test on Enterococcus faecalis [5]. Also, the MIC against Enterococcus faecium is 0.04 µg/mL (≈ 0.0531 µM); against Enterococcus faecalis [1], 0.04 µg/mL (≈ 0.0531 µM); with Enterococcus faecalis [2] it was 0.02 µg/mL (≈ 0.0266 µM); with Staphylococcus aureus [3] (setting [6]) it was 0.6 µg/mL (≈ 0.797 µM); in the test on Enterococcus faecalis [5], 0.04 µg/mL (≈ 0.0531 µM).
Regarding `CCCC/C=C/C(=O)N[C@@H](Cc1cccc(F)c1)C(=O)N[C@@H]1COC(=O)[C@@H]2CCCN2C(=O)[C@H](C)NC(=O)[C@H]2CC(C)CCN2C(=O)[C@@H]2CCCN2C1=O` (some centres undefined), the MIC with Staphylococcus aureus [3] (setting [6]) was > 156 µg/mL.
Turning to `CCCC/C=C/C(=O)N[C@@H](Cc1cccc(F)c1)C(=O)N[C@@H]1COC(=O)[C@@H]2CCCN2C(=O)[C@H](C)NC(=O)C2(CCC2)N(C)C(=O)[C@@H]2CCCN2C1=O`, the figures for the MIC against Staphylococcus aureus [3] and in the test on Staphylococcus aureus [3] (setting [6]) were >312 µg/mL and 312 µg/mL (≈ 422 µM), respectively. Further, the MBC in the test with Staphylococcus aureus [4] (setting [7]) was > 312 µg/mL.
With `CCCC/C=C/C(=O)N[C@@H](Cc1cccc(F)c1)C(=O)N[C@@H]1COC(=O)[C@@H]2CCCN2C(=O)[C@H](C)NC(=O)C2(CCCC2)N(C)C(=O)[C@@H]2CCCN2C1=O`, the MBC with Staphylococcus aureus [4] (setting [7]) was > 312 µg/mL.
The same measure, in the same setting: under `CCCC/C=C/C(=O)N[C@@H](Cc1cccc(F)c1)C(=O)N[C@@H]1COC(=O)[C@@H]2CCCN2C(=O)[C@H](C)NC(=O)C2(CCCCC2)N(C)C(=O)[C@@H]2CCCN2C1=O` stands > 312 µg/mL.

As usually defined, the MBC is the lowest tested concentration that kills the bacteria rather than only halting them. What is called MIC is the lowest concentration that inhibits growth of the organism.
